# High-throughput results as filed in PubChem BioAssay.
# thrombin 1536: blocks human thrombin protease activity | 220,000 compounds, 0.26% hits | AID 1046 | inhibition, % at 5 µM | P00734 | alpha-thrombin, Boc-VPR-AMC fluorogenic substrate cleavage;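 active = inhibition at or above 40%; inactive = inhibition below 40%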;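 note: 0% = enzyme with no compound and 100% = wells without enzyme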
#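 System – human alpha-thrombin protein · Reagent – Boc-VPR-AMC substrate, 15 µM final · Compound – 5 µM single dose in 0.2% DMSO · Schedule – reaction at room temperature · Technique – AMC fluorescence at 355 nm excitation and 460 nm emission · Read-out basis – % inhibition relative to enzyme controls and enzyme-free blanks · Control set – no-compound enzyme wells and no-enzyme blanks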
# FXIa inh 1536: inhibitors of human coagulation factor XIa. P03951. purified FXIa, Boc-Glu-Ala-Arg-AMC fluorogenic substrate. inhibition, % at 5 µM. 220,000 compounds, 0.14% hits. AID 798;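 active = inhibition of at least 40%; inactive = inhibition below 40%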;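 note: fluorescence of freed AMC excited at 355 nm; 0% = enzyme without compound and 100% = no enzyme blank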
# Target sequence (P03951 19-387 limits assumed): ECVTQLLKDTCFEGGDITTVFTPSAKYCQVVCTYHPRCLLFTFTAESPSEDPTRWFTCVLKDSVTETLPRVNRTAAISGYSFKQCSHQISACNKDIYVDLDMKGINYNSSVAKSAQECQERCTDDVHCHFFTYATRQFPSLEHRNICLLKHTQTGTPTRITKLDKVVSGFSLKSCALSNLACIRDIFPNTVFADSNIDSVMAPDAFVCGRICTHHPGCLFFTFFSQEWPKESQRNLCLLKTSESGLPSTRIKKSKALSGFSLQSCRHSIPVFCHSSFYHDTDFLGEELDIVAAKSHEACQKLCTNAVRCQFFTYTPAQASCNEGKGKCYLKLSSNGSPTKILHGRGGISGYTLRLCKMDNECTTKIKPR
# Target sequence (P03951 388-625 limits assumed): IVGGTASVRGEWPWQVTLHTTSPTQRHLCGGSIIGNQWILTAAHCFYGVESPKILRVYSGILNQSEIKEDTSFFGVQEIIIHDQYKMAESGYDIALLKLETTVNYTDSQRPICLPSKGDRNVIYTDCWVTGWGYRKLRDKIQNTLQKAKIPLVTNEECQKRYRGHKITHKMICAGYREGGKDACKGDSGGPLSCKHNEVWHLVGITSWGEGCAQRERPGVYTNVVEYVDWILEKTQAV
# FXIIa inh: inhibitors of human coagulation factor XIIa; purified FXIIa, Boc-QGR-AMC fluorogenic substrate, 2 h; inhibition, % at 5 µM; 220,000 compounds, 0.3% hits; in the data active = inhibition above about 40%;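 note: 0% = enzyme with no compound and 100% = blank without enzyme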
# m-calpain inh: calpain II (pig) inhibition | purified calpain II, fluorogenic peptide substrate, 30 min | inhibition, % at 16 µM | 220,000 compounds, 0.37% hits | AID 1236;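 active = inhibition above about 50%, limit read from the data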
# KLK5 inh: inhibitors of human kallikrein 5. inhibition, % at 5 µM. 210,000 compounds, 0.59% hits. AID 873. Q9Y337. recombinant hK5, fluorogenic AMC substrate cleavage;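 active = inhibition of 40% or more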;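 note: 0% = enzyme controls without compound and 100% = no-enzyme blanks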
# Furin inh: inhibitors of human furin; P09958; purified furin, fluorogenic substrate cleavage; inhibition, % at 20 µM or 30 µM; 220,000 compounds, 0.061% hits; AID 463115; in the data active = inhibition above about 25%
# * marks the source's active call; other numbers are inactive results; i = inactive; x = no result given. In the library only some 1.4% were active in any assay of this set; here they are far more common.
SMILES,thrombin 1536,FXIa inh 1536,FXIIa inh,m-calpain inh,KLK5 inh,Furin inh
O=C(c1ccc(C(F)(F)F)cc1)C1CCCN(Cc2ccc(CO)o2)C1 (configuration not stated),-5.3,-2.9,1.5,-11.8,x,-21.3
O=C(c1ccccc1)C1CCCN(Cc2nc(-c3cnccn3)no2)C1 (configuration not stated),-5.9,-9.5,3.0,-2.9,-6.6,-13.2
CCN(CC)c1ccc(/C=C2/C(=O)NC(=O)N(Cc3ccco3)C2=O)cc1,7.5,11.3,-15.7,1.8,-4.3,-0.7
O=C(N/N=C/c1c(O)n(CCc2ccc(F)cc2)c(=O)[nH]c1=O)c1ccncc1,-15.6,-1.0,1.1,-55.9,-21.8,-1.4
COc1ccc(OCC(=O)N2CCN(Cc3ccc(SC)cc3)CC2)cc1,48.9*,-2.2,4.2,-36.4,1.3,-30.3
O=C(NCc1ccccn1)c1ccccc1Cl,10.9,3.8,13.8,12.2,60.6*,-11.5
Cc1c(N=Nc2c(O)[nH]c(=S)[nH]c2=O)c(=O)n(-c2ccccc2)n1C,-2.2,11.3,4.2,17.8,-67.1,15.6
C[N+]1(CC(COCc2ccccc2)OC(=O)Cc2ccccc2)CCOCC1 (configuration not stated),0.2,0.6,8.5,7.0,1.3,-4.6
CCN(CC)c1ccc(N=Cc2c(O)n(-c3ccccc3C)c(=O)[nH]c2=O)cc1,-16.4,8.0,12.1,6.2,-5.2,-17.1
Clc1ccc(COC(Cn2ccnc2)c2ccc(Cl)cc2Cl)c(Cl)c1 (configuration not stated),-2.7,23.4,0.3,58.4*,-13.7,-14.0
CCOC(=O)c1ccc(N=C(c2ccccc2)c2c(O)n(C)c(=O)n(C)c2=O)cc1,-7.5,-12.7,-0.6,-0.9,43.1*,-3.5
CC(=O)N1CN2CN(C(C)=O)CC(C(=O)c3ccc([N+](=O)[O-])cc3)(C2)C1,-3.7,-2.6,7.5,-21.0,0.5,-24.9
COc1cccc(CCNCc2c(F)cccc2F)c1,-2.8,4.5,9.4,-22.1,-0.2,-20.5
CC(=O)OC1(c2ccccc2)CCN(C)C(C)C1C (configuration not stated),5.1,7.5,13.9,-15.0,-5.6,-12.4
O=C(c1cccn2c(=O)c3cc(Br)ccc3nc12)N1CCC2(CC1)OCCO2,20.0,54.8*,0.7,i,37.6,-14.8
CC(=O)N1CN2CN(C(C)=O)CC(C(=O)c3ccccc3)(C2)C1,16.6,8.4,18.9,12.6,47.9*,-16.7
O=C(c1cccnc1)C1CCCN(Cc2nc(-c3cnccn3)no2)C1 (configuration not stated),30.5,36.9,40.9*,3.9,25.9,-7.1
O=C1C=Cc2ccccc2C1=O,0.0,5.2,7.2,60.2*,-8.9,-9.1
COC(=O)c1ccc(C(C(=O)NC2CCCCC2)N(CCN2CCOCC2)C(=O)Cc2cccs2)cc1 (configuration not stated),-7.6,1.0,100.0*,36.1,-1.2,-20.4
COc1ccc(CCn2c(O)c(C=NCCCN(C)C)c(=O)[nH]c2=O)cc1OC,15.1,3.1,7.4,31.6,-32.7,-18.4
O=C(N/N=C/c1c(O)n(CCc2ccccc2)c(=O)[nH]c1=O)c1ccncc1,49.6*,-6.3,-2.1,1.7,-27.7,1.7
CC/C(=N\Nc1ccccc1)c1c(O)n(-c2ccccc2)c(=O)[nH]c1=O,-0.6,7.0,12.9,29.7,-4.0,-20.1
Cc1ccccc1-n1c(O)c(C=Nc2ccc3c(c2)OCO3)c(=O)[nH]c1=O,-0.9,-8.1,-6.7,12.6,6.1,27.4*
O=c1cccc2n1CC1CC2CN(C(c2ccccc2)c2sc3ncnn3c2O)C1 (configuration not stated),-4.9,4.0,16.1,0.3,-8.6,-27.2
COC(=O)C(O)(c1c[nH]c2ccccc12)C(F)(F)F (configuration not stated),0.7,4.9,22.0,-11.0,-15.5,-18.8
SMILES,thrombin 1536,FXIa inh 1536,FXIIa inh,m-calpain inh,KLK5 inh,Furin inh
CSc1nnc(C2CCNCC2)n1C,0.9,-2.0,11.6,-22.6,-12.8,-8.0
CCCn1cc(CN2CCCC(C(=O)c3cccc(OC)c3)C2)c(C)n1 (configuration not stated),-7.0,31.5,75.3*,25.4,21.2,-11.3
CN(C)c1ccc(NC(=O)CN2C(=O)CN=C(c3ccccc3)c3ccccc32)cc1,-2.0,-12.1,-9.6,x,7.3,-24.3
NP(=O)(Oc1ccccc1Cl)Oc1ccccc1Cl,-8.2,2.9,2.0,1.9,-5.3,-12.7
CCOc1ccc(-n2c(O)c(N=Nc3c(C)n(C)n(-c4ccccc4)c3=O)c(=O)[nH]c2=O)cc1,-3.4,-15.1,3.9,19.3,1.1,25.0*
CCOC(=O)C1CCCN(c2ccc([N+](=O)[O-])c3nonc23)C1 (configuration not stated),-0.6,-0.6,7.3,59.8*,x,-11.6
CN(C)C(=O)Oc1ccc(-c2cn3cc(Cl)ccc3n2)cc1,27.0,4.0,10.2,-0.4,44.1*,0.1
COC(=O)c1ccc(N=C(c2ccccc2)c2c(O)n(C)c(=O)n(C)c2=O)cc1,-10.1,-3.3,0.2,-5.7,-5.0,-2.8
Cn1cccc1/C=C1\C(=O)NC(=O)N(Cc2ccccc2Cl)C1=O,10.4,48.0*,32.0,-18.0,18.5,-10.7
Cc1ncc(CN2CCCC(C(=O)c3ccc(C(C)(C)C)cc3)C2)s1 (configuration not stated),3.2,28.6,62.8*,26.0,35.2,-7.2
CCN(CC)P(c1n(C)cc[n+]1C)N(CC)CC,-1.4,4.3,8.8,4.7,4.1,-19.4
COC(=O)C(O)(c1c(C)[nH]n(-c2ccccc2)c1=O)C(F)(F)F (configuration not stated),12.8,10.6,22.6,8.4,99.4*,-20.1
Nc1ccncc1Cl,15.8,31.5,27.9,25.9,41.3*,-1.3
